Experimental data from ChEMBL document CHEMBL4680236, “Design, synthesis and structure-activity relationships of novel 15-membered macrolides: Quinolone/quinoline-containing sidechains tethered to the C-6 position of azithromycin acylides” (Eur J Med Chem, 2020).
≈ marks a conversion by molar mass, not a printed value.

Legend:
Escherichia coli [1] = assay: Antibacterial activity against Escherichia coli BW25113 depletion of toIC efflux gene assessed as reduction in microbial growth; type: functional
Streptococcus pneumoniae [2] = assay: Bactericidal activity against Erythromycin-susceptible Streptococcus pneumoniae ATCC 49619; type: functional
Summary of the method: (§1)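 Bacteria were exposed to 1- to 8-fold MIC of the sample, then transferred to fresh medium without antibacterial. After further incubation, colonies were counted. MBC was taken as the lowest concentration giving a >3 log10 reduction in colony number.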

Staphylococcus aureus [3] = assay: Antibacterial activity against MLSB/methicillin-resistant Staphylococcus aureus 15B196 assessed as reduction in microbial growth; type: functional
Staphylococcus aureus [4] = assay: Bactericidal activity against MLSB/methicillin-resistant Staphylococcus aureus 15B196; type: functional
Summary of the method: (§2)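 Bacteria were exposed to 1- to 8-fold their MIC of test sample, then transferred to fresh culture medium without antibacterial compound and incubated for the required time. Colonies were then counted. MBC is the lowest concentration giving a reduction in colony number of >3 Log₁₀.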

Streptococcus pneumoniae [5] = assay: Bactericidal activity against penicillin-susceptible Streptococcus pneumoniae PU09 harboring mef gene; type: functional; summary of the method: as §2
Staphylococcus aureus [6] = assay: Bactericidal activity against MLSB/methicillin/ciprofloxacin-resistant Staphylococcus aureus PU32 harboring ermA gene; type: functional; summary of the method: as §2
[7] = biological target: T1, DNA gyrase (Escherichia coli) (UniProt P0AES6+P0AES4); assay: Poison activity at Escherichia coli DNA gyrase assessed as stabilization of DNA cleavage complex by measuring linear plasmid DNA formation using supercoiled pBR322 incubated for 15 mins by electrophoresis relative to ciprofloxacin; type: protein-complex assay
Summary of the method: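 Cleavage assay with 0.3 µg supercoiled pBR322 and 10 units E. coli gyrase. Buffer: 50 mM Tris-HCl pH 8.0, 10 mM MgCl2, 10 mM DTT, 50 µg/mL BSA, 1 mM ATP, 5 µg/mL tRNA; 37 °C, 15 min. Then 1% SDS for 5 min, then 25 mM EDTA plus 100 µg/mL proteinase K for 30 min. Phenol/chloroform extraction, then 1.2% agarose with ethidium bromide.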

Staphylococcus aureus [8] = assay: Ratio of MBC to MIC against MLSB/methicillin/ciprofloxacin-resistant Staphylococcus aureus PU32 harboring ermA gene; type: functional
Streptococcus pneumoniae [9] = assay: Antibacterial activity against penicillin-susceptible Streptococcus pneumoniae PU09 harboring mef gene assessed as reduction in microbial growth; type: functional
Streptococcus pneumoniae [10] = assay: Antibacterial activity against MLSB-resistant Streptococcus pneumoniae 07P390 harboring ermB gene assessed as reduction in microbial growth; type: functional
[11] = biological target: T1, DNA gyrase (Escherichia coli); conditions: time 15.0 min
Streptococcus pneumoniae [12] = assay: Ratio of MBC to MIC against MLSB-resistant Streptococcus pneumoniae 07P390 harboring ermB; type: functional
Haemophilus influenzae [13] = assay: Antibacterial activity against azithromycin-susceptible Haemophilus influenzae ATCC 49247 assessed as reduction in microbial growth; type: functional
Streptococcus pneumoniae [14] = assay: Antibacterial activity against Erythromycin-susceptible Streptococcus pneumoniae ATCC 49619 assessed as reduction in microbial growth; type: functional
Streptococcus pneumoniae [15] = assay: Ratio of MBC to MIC against penicillin-susceptible Streptococcus pneumoniae PU09; type: functional
Staphylococcus aureus [16] = assay: Antibacterial activity against MLSB/methicillin-resistant Staphylococcus aureus 15B196 assessed as reduction in microbial growth relative to ciprofloxacin; type: functional
Haemophilus influenzae [17] = assay: Antibacterial activity against azithromycin-susceptible Haemophilus influenzae ATCC 49247 assessed as reduction in microbial growth relative to ciprofloxacin; type: functional
Escherichia coli [18] = assay: Antibacterial activity against Escherichia coli JW5503-1 depletion of toIC efflux gene assessed as reduction in microbial growth; type: functional
DNA gyrase = DNA gyrase (Escherichia coli, UniProt P0AES4+P0AES6); assay: Inhibition of Escherichia coli DNA gyrase using relaxed DNA as substrate incubated for 15 mins by ethidium bromide-based agarose gel electrophoresis; type: protein-complex assay
Summary of the method: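 Supercoiling assay with relaxed pBR322 (0.3 µg), made by treating negatively supercoiled pBR322 with E. coli topoisomerase I, and 1 unit E. coli gyrase. Buffer: 50 mM Tris-HCl pH 8.0, 10 mM MgCl2, 100 mM potassium glutamate, 10 mM DTT, 50 µg/mL BSA, 1 mM ATP. Run 37 °C, 15 min, stopped with 25 mM EDTA. IC50 in µM.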

Haemophilus influenzae [19] = assay: Ratio of MBC to MIC against azithromycin-susceptible Haemophilus influenzae ATCC 49247; type: functional
Escherichia coli [20] = assay: Antibacterial activity against Escherichia coli JW5503-KanS depletion of toIC efflux gene assessed as reduction in microbial growth; type: functional
Streptococcus pneumoniae [21] = assay: Ratio of MBC to MIC against Erythromycin-susceptible Streptococcus pneumoniae ATCC 49619; type: functional
Streptococcus pneumoniae [22] = assay: Bactericidal activity against MLSB-resistant Streptococcus pneumoniae 07P390 harboring ermB gene assessed as reduction in microbial growth; type: functional; summary of the method: as §2
Staphylococcus aureus [23] = assay: Ratio of MBC to MIC against MLSB/methicillin-resistant Staphylococcus aureus 15B196; type: functional
Staphylococcus aureus [24] = assay: Antibacterial activity against MLSB/methicillin/ciprofloxacin-resistant Staphylococcus aureus PU32 harboring ermA gene assessed as reduction in microbial growth; type: functional
Haemophilus influenzae [25] = assay: Bactericidal activity against azithromycin-susceptible Haemophilus influenzae ATCC 49247; type: functional; summary of the method: as §1
Staphylococcus aureus [26] = assay: Antibacterial activity against MLSB/methicillin/ciprofloxacin-resistant Staphylococcus aureus PU32 harboring ermA gene assessed as reduction in microbial growth relative to ciprofloxacin; type: functional
Streptococcus pyogenes [27] = assay: Bactericidal activity against MLSB-resistant Streptococcus pyogenes 12-206 harboring ermA gene; type: functional; summary of the method: as §2
Streptococcus pyogenes [28] = assay: Ratio of MBC to MIC against MLSB-resistant Streptococcus pyogenes 12-206 harboring ermA gene; type: functional
Streptococcus pyogenes [29] = assay: Antibacterial activity against MLSB-resistant Streptococcus pyogenes 12-206 harboring ermA gene assessed as reduction in microbial growth; type: functional

Row | Compound | MIC (Escherichia coli [1]) [µg/mL] | MBC (Streptococcus pneumoniae [2]) [µg/mL] | MIC (Staphylococcus aureus [3]) [µg/mL] | MBC (Staphylococcus aureus [4]) [µg/mL] | MBC (Streptococcus pneumoniae [5]) [µg/mL] | MBC (Staphylococcus aureus [6]) [µg/mL] | Activity [7] [%] | MIC (Streptococcus pneumoniae [9]) [µg/mL] | MIC (Streptococcus pneumoniae [10]) [µg/mL] | EC [11] [µM] | Ratio (Streptococcus pneumoniae [12]) | MIC (Haemophilus influenzae [13]) [µg/mL] | MIC (Streptococcus pneumoniae [14]) [µg/mL] | Ratio (Streptococcus pneumoniae [15]) | fold change (FC) (Staphylococcus aureus [16]) | fold change (FC) (Haemophilus influenzae [17]) | MIC (Escherichia coli [18]) [µg/mL] | IC50 (DNA gyrase) [µM] | Ratio (Haemophilus influenzae [19]) | MIC (Escherichia coli [20]) [µg/mL] | further results
1 | CC[C@H]1OC(=O)[C@H](C)[C@@H](OC(=O)Cc2ccccn2)[C@H](C)[C@@H](O[C@@H]2O[C@H](C)C[C@H](N(C)C)[C@H]2O)[C@](C)(OC(=O)CCN2CCN(c3cc4c(cc3F)c(=O)c(C(=O)O)cn4C3CC3)CC2)C[C@@H](C)CN(C)[C@H](C)[C@@H](O)[C@]1(C)O | 4 | 0.25 (≈ 0.228 µM) | 16 | 128 (≈ 117 µM) | 4 (≈ 3.65 µM) | > 128 | 28 | 2 | 4 | 69.5 | 8 | 0.25 | 0.125 | 2 | 9.7 | 19 | 1 | 44.1 | 1 | 1 | Ratio (Staphylococcus aureus [8]): >8; Ratio (Streptococcus pneumoniae [21]): 2; MBC (Streptococcus pneumoniae [22]): 32 µg/mL; Ratio (Staphylococcus aureus [23]): 8; MIC (Staphylococcus aureus [24]): 16 µg/mL; MBC (Haemophilus influenzae [25]): 0.25 µg/mL (≈ 0.228 µM); fold change (FC) (Staphylococcus aureus [26]): 0.076
2 | CC[C@H]1OC(=O)[C@H](C)[C@@H](OC(=O)Cc2ccccn2)[C@H](C)[C@@H](O[C@@H]2O[C@H](C)C[C@H](N(C)C)[C@H]2O)[C@](C)(OC(=O)CCN2CCN(c3c(F)cc4c(=O)c(C(N)=O)cn(C5CC5)c4c3OC)CC2C)C[C@@H](C)CN(C)[C@H](C)[C@@H](O)[C@]1(C)O (stereo partly specified) | 2 | 1 (≈ 0.878 µM) | 8 | 8 (≈ 7.03 µM) | 8 (≈ 7.03 µM) | > 256 | 71 | 2 | 8 | 18.2 | 1 | 0.5 | 0.5 | 4 | 1.2 | 36 | 0.5 | 9.6 | 1 | 0.5 | MBC (Streptococcus pyogenes [27]): > 64 µg/mL; Ratio (Streptococcus pyogenes [28]): >8; MIC (Streptococcus pyogenes [29]): 8 µg/mL; Ratio (Streptococcus pneumoniae [21]): 2; MBC (Streptococcus pneumoniae [22]): 8 µg/mL; Ratio (Staphylococcus aureus [23]): 1; MIC (Staphylococcus aureus [24]): 128 µg/mL; MBC (Haemophilus influenzae [25]): 0.5 µg/mL (≈ 0.439 µM); fold change (FC) (Staphylococcus aureus [26]): 0.14
